# Hits are enriched below; roughly 4.7% of the tested compounds scored in any of these assays.
# 697 NFkB inh – lowers PMA/ionomycin-induced NF-kB signal in 697 B cells; 697 B-cell NF-kB luciferase reporter, 16 h; inhibition, % at 4 µM; 330,000 tested, 0.33% active; in the data active = inhibition above about 35%
# VIM-2 inhibitor – blocks Pseudomonas aeruginosa VIM-2 metallo-beta-lactamase; purified VIM-2, nitrocefin hydrolysis, epi-absorbance fluorescence; inhibition, % at 5.6 µM; 290,000 tested, 0.89% active;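 active = inhibition above the mean of all tested compounds plus 3 SD, cutoff set per screening run, cut at about 7.5% in these data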;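 also: red hydrolysis product quenches plate fluorescence so inhibitors raise well fluorescence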
# Mdm2-MdmX inh – disrupts the human Mdm2-MdmX interaction | O15151+Q00987 | SaOS-2 split-luciferase Mdm2/MdmX complementation, luminescence | inhibition, % at 8 µM | 330,000 tested, 3% active;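 active = inhibition of at least 50% at 8 µM in the primary screen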
# aSyn UTR inh – MLPCN primary screen, SNCA 5' untranslated region. alpha-synuclein 5'UTR reporter, inhibitor activity. inhibition, % (tested at 7.5 µM). 300,000 tested, 0.82% active. AID 1813; in the data active = inhibition above about 60%;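 also: H4 neuroglioblastoma cells stably carrying SNCA 5'UTR luciferase fusion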
# Jurkat NFkB inh – lowers PMA/ionomycin-induced NF-kB signal in Jurkat cells. 330,000 tested, 0.53% active. AID 435003. PMA/ionomycin-induced NF-kB luciferase reporter, luminescence. inhibition, % at 4 µM; in the data active = inhibition above about 50%
# IMP-1 inhibitor – inhibitors of Pseudomonas aeruginosa IMP-1 metallo-beta-lactamase; purified IMP-1, nitrocefin hydrolysis, epi-absorbance fluorescence; inhibition, % at 5.6 µM; 290,000 tested, 0.45% active; AID 1556;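 active = inhibition above the mean plus 3 SD of all compounds in the same screening run, cut at about 4.5% in these data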
#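 Assay system: purified recombinant IMP-1 beta-lactamase. Input: IMP-1 0.2 nM before substrate addition. Buffer or medium: Zinc- and detergent-supplemented HEPES buffer, pH 7.1. Schedule: 25 °C, 15 min preincubation, 25 min reaction. Signal: Epi-absorbance fluorescence, 480 nm excitation, 530 nm emission. Evaluation: percent inhibition from optical density relative to buffer-blank wells.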
# Hits are given with their value; . = inactive; / = no result given.
SMILES,697 NFkB inh,VIM-2 inhibitor,Mdm2-MdmX inh,aSyn UTR inh,Jurkat NFkB inh,IMP-1 inhibitor
COc1ccc(-c2nc3ccc(N4CCN(C)CC4)cc3c(=O)[nH]2)cc1,.,8.1,.,.,.,.
COc1ccc(S(=O)(=O)N2CCC(C(=O)N[C@@H](C)C(=O)NC3CCCC3)CC2)cc1,.,.,.,.,.,.
CC(C)Cn1c(N)c(C(=O)CSc2ncccn2)c(=O)n(C)c1=O,.,/,.,.,.,/
O=C(N/N=C/c1ccc(OC(=O)c2cccc(Br)c2)cc1)c1cccnc1,.,.,.,.,.,9.7
Cc1cc2nc(-c3ccc(=O)[nH]c3)n(Cc3ccccc3)c2cc1C,.,.,.,.,.,.
Cn1nc(-c2ccc(OCC(=O)NCC3CCCO3)cc2)c2ccccc2c1=O (stereo unspecified),.,11,.,.,.,.
Cc1nc2ccccc2c2oc(C(=O)NCCN3CCCCC3C)cc12 (stereo unspecified),.,10.6,.,.,.,.
CCOc1ccc([N+](=O)[O-])cc1CNC1CCCCCCC1,.,.,.,.,.,39
COc1ccc(-c2cccc(NC(=O)COc3ccc(Cl)cc3)c2)nn1,.,.,.,.,.,.
Nc1ccc(C(=O)N/N=C/c2cn(Cc3ccc(F)cc3)c3ccccc23)cc1,.,.,.,64,.,.
COc1ccc(/C=N/Nc2ccc([N+](=O)[O-])cc2)cc1Cn1cc([N+](=O)[O-])cn1,.,.,.,.,.,4.6
CCOc1ccc(/C=N/NC(=O)Cc2csc(Nc3cccc(C(F)(F)F)c3)n2)c(OCC)c1,.,.,.,.,.,.
O=C(c1cc(Cl)nc2ccccc12)N1CCN(S(=O)(=O)c2cccc(C(F)(F)F)c2)CC1,.,/,.,.,.,/
O=C(N/N=C/c1ccc(OC(=O)c2cccc(F)c2)cc1)c1cccnc1,.,.,.,.,.,4.6
N#CC1=C(N)OC2=C(CC/C2=C\c2ccccc2)C1c1ccccc1 (stereo unspecified),.,.,.,.,.,5.2
CC1=C(C#N)C(/C=N/OCc2ccc(Cl)cc2)CC(=O)N1 (stereo unspecified),.,8.8,.,.,.,.
CCCc1[nH][nH]c(=O)c1C(c1ccccc1)C(C#N)C#N (stereo unspecified),.,9.1,.,.,.,.
CCN(C(=O)COC(=O)CSc1ccc(C(N)=O)cc1[N+](=O)[O-])C1CCCCC1,.,.,.,.,.,.
COc1cc(-c2nc(-c3cccc(C)c3)no2)cc(OC)c1OC,.,.,.,.,.,.
O=C(O)c1cccc(Nc2nc(-c3cc4ccccc4oc3=O)cs2)c1,.,.,.,.,.,6.2
COC(=O)CSc1nc2sc3c(c2c(=O)n1-c1ccc(OC)cc1)CCN(C)C3,.,.,.,.,.,5.8
COc1cccc(-c2ccc3ncnc(NCc4cccc(C)c4)c3c2)c1,.,/,.,/,.,/
CN(Cc1cccnc1)C(=O)c1ccc(Cl)c(NS(=O)(=O)c2ccc(F)cc2)c1,.,/,.,/,.,/
CCN1CCCC1CNC(=O)c1cc2c(C)nc3ccccc3c2o1 (stereo unspecified),.,8.2,.,.,.,.
CCN(CC)CCCNc1nc(CN2CCOCC2)nc2sc3c(c12)CCC3,.,.,.,.,.,.
SMILES,697 NFkB inh,VIM-2 inhibitor,Mdm2-MdmX inh,aSyn UTR inh,Jurkat NFkB inh,IMP-1 inhibitor
CC1=CC2=C(OC1N(C)C)c1cccc3cccc(c13)C2=O (stereo unspecified),.,.,.,.,.,7.3
O=C(c1cccc(Cl)c1)N1CCC(=O)N(C(COCc2cccc(Cl)c2)Cc2ccccc2)CC1 (stereo unspecified),.,.,.,.,.,.
O=c1ccn([C@@H]2O[C@H](CO)[C@@H](O)[C@H]2O)c(=O)[nH]1,.,.,.,.,.,.
COc1ccccc1NS(=O)(=O)c1ccc(C)c(C(=O)NCCCN2CCCC2=O)c1,.,/,.,.,.,/
CC1(C)Cc2c(sc3nc(NCCN4CCOCC4)n4ncnc4c23)CO1,.,.,.,.,.,16
CC(C)(C)c1ccc(S(=O)(=O)N2CCc3nc4ccccc4c(C(=O)O)c3C2)cc1,.,.,.,.,.,.
COc1ccccc1CN1CCC(n2nccc2NC(=O)CCCc2ccccc2)CC1,.,.,.,.,.,.
Cc1cc(C(=O)NC2CCCc3c2cnn3-c2ccccc2F)nc(C)n1 (stereo unspecified),.,.,.,.,.,.
O=S(=O)(c1ccc(-c2ccon2)s1)N1CCN(c2ccccn2)CC1,.,.,.,.,.,79
Oc1ccccc1-c1cncn1Cc1ccccc1,.,.,.,.,.,.
COC(=O)c1ccc2c(c1)NC(=O)c1ccccc1S2,.,.,.,.,.,.
CS(=O)(=O)/C(C#N)=C\c1cnc(S(=O)(=O)c2ccccc2)s1,.,.,.,.,.,.
COc1ccc(-c2cc(C(F)(F)F)nc(-n3cncn3)n2)cc1,.,11,.,.,.,.
S=c1nc[nH]c2nc[nH]c12,.,.,.,67,.,.
Cc1cccc(OCc2cc(-c3ccccc3)no2)c1C,.,.,.,.,.,.
COc1ccc(/C=C2\SC(=S)N(CCC(=O)NC3C=CS(=O)(=O)C3)C2=O)cc1 (stereo unspecified),.,.,.,66.4,.,11.7
CCn1c(C)nc2cc(C(=O)N/N=C(\C)c3ccc(OC)cc3O)ccc21,/,.,/,83.9,/,.
CS(=O)(=O)Nc1ccc(-c2n[nH]c(=S)n2-c2ccccc2)cc1,.,8.2,.,.,.,.
COc1cccc2c1cc1c(=O)n(CC(=O)NCCCN3CCN(C)CC3)nc(C)n12,.,10,.,.,.,.
COc1cc(OC)cc(C(=O)/C=C2\Sc3ccccc3N2C)c1,.,.,.,.,.,.
CC(C)c1ccccc1OCC(=O)Nc1ccc2[nH]ncc2c1,.,.,.,.,.,.
COc1cc(C2/C(=C(\O)c3ccc4c(c3)CC(C)O4)C(=O)C(=O)N2CCN2CCOCC2)cc(OC)c1OC (stereo unspecified),.,.,.,.,.,.
Clc1ccc(Cn2ncc3c(N4CCCCC4)ncnc32)cc1,.,.,.,.,.,.
CC(=O)CSc1nnc2c3ccccc3nc(C(C)(C)C)n12,.,.,.,.,.,.
CC1=NN(c2nc(-c3ccc(C)cc3)cs2)C(=O)C1N=Nc1ccc(C(N)=O)cc1 (stereo unspecified),/,.,/,86,/,.
Cc1ccc2c(CN3CCN(Cc4ccccc4)CC3)cc(=O)oc2c1C,.,9.9,.,.,.,.
CCOc1ccc(C(=O)c2ccccc2C(=O)O)cc1OCC,.,.,.,.,.,.
Cc1c(CCC(=O)O)c(=O)oc2c(C)c3occ(-c4ccc(Cl)cc4)c3cc12,.,.,.,.,.,5.3

# Compound activity deposited in PubChem by several laboratories.
